Measurements taken from ChEMBL document CHEMBL1142416, “Pharmacological exploitation of the peroxisome proliferator-activated receptor gamma agonist ciglitazone to develop a novel class of androgen receptor-ablative agents” (J Med Chem, 2008).
Active and inactive are the calls of the source. The rule behind the calls is not given here.

How the values were obtained:
[1] = tested on: LNCaP; assay: Suppression of androgen receptor protein expression in human LNCaP cells at 60 uM by Western blotting; assay type: functional, cell-based
In short: (§1)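 LNCaP cells (1×10⁶/T25 flask) were exposed in 10% FBS-supplemented medium; dose series ran 72 h. Protein extracts were resolved on 10% SDS-PAGE and transferred to nitrocellulose, then blocked in 5% milk/TBST. Blots were probed overnight at 4°C with mouse anti-AR or anti-β-actin (1:1000), then HRP goat anti-mouse (1:2500, 1 h), and detected by enhanced chemiluminescence.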

[2] = tested on: LNCaP; assay: Suppression of androgen receptor mRNA expression in human LNCaP cells at 60 uM by RT-PCR; assay type: functional, cell-based
In short: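 LNCaP cells (1×10⁶/T25 flask) were treated in 10% FBS-supplemented medium for various times. Total RNA was isolated and 6 μg reverse-transcribed. AR and β-actin (reference) were amplified by PCR with gene-specific primers, and products were resolved on 1.5% agarose gels.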

[3] = tested on: LNCaP; assay: Induction of apoptosis in human LNCaP cells assessed as caspase 7 activation after 72 hrs; assay type: functional, cell-based
In short: (§2)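 LNCaP cells were treated over a dose range for 72 h. Lysates were prepared with protease/phosphatase inhibitors and run on 10% SDS-PAGE, then transferred to nitrocellulose. PARP cleavage and caspase-3 and caspase-7 processing were detected by immunoblot with chemiluminescence.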

[4] = tested on: LNCaP; assay: Inhibition of androgen receptor mRNA expression in human LNCap cells after 72 hrs; assay type: functional, cell-based; conditions: in the assay text read “protein expression” for “mRNA expression”
[5] = tested on: LNCaP; assay: Inhibition of androgen receptor protein expression in human LNCaP cells after 72 hrs by Western blotting; assay type: functional, cell-based; in short: as §1
[6] = tested on: LNCaP; assay: Induction of apoptosis in human LNCaP cells assessed as caspase 3 activation after 72 hrs; assay type: functional, cell-based; in short: as §2
[7] = tested on: LNCaP; assay: Induction of apoptosis in human LNCaP cells assessed as PARP cleavage after 72 hrs; assay type: functional, cell-based; in short: as §2
[8] = tested on: LNCaP; assay: Cell cycle arrest in human LNCaP cells assessed as accumulation at S phase at 7.5 uM after 72 hrs; assay type: functional
In short: (§3)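 LNCaP cells were plated at 2.5 × 10⁶ cells/well and treated at the stated concentrations for 72 h. They were washed in PBS, trypsinized and fixed in ice-cold 80% ethanol overnight at 4°C. Staining used propidium iodide (50 μg/ml) with RNase A (100 units/ml) in PBS. Phase distribution was measured by flow cytometry; values are the mean of two independent determinations.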

[9] = tested on: LNCaP; assay: Cell cycle arrest in human LNCaP cells assessed as accumulation at G2/M phase at 7.5 uM after 72 hrs; assay type: functional; in short: as §3
[10] = tested on: LNCaP; assay: Cell cycle arrest in human LNCaP cells assessed as accumulation at G2/M phase at 10 uM after 72 hrs; assay type: functional; in short: as §3
[11] = tested on: LNCaP; assay: Decrease in androgen receptor protein expression in human LNCaP cells at 5 uM after 48 hrs by immunocytochemical method; assay type: functional, cell-based
In short: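 LNCaP cells were seeded on coverslips (2.5 × 10⁵/well) for 24 h, then exposed to 5 μM for 48 h. They were fixed and permeabilized with 0.1% Triton X-100 in PBS for 1 h. Mouse anti-AR (1:100) was applied for 12 h at room temperature, then Alexa Fluor 488 goat anti-mouse IgG (1:100) for 2 h. Nuclei were counterstained with DAPI and slides imaged by microscopy.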

[12] = tested on: LNCaP; assay: Cell cycle arrest in human LNCaP cells assessed as accumulation at G1 phase at 2.5 uM after 72 hrs; assay type: functional; in short: as §3
[13] = tested on: LNCaP; assay: Cell cycle arrest in human LNCaP cells assessed as accumulation at S phase at 2.5 uM after 72 hrs; assay type: functional; in short: as §3
[14] = tested on: LNCaP; assay: Cell cycle arrest in human LNCaP cells assessed as accumulation at subG1 phase at 5 uM after 72 hrs; assay type: functional; in short: as §3
[15] = tested on: LNCaP; assay: Cell cycle arrest in human LNCaP cells assessed as accumulation at G1 phase at 10 uM after 72 hrs; assay type: functional; in short: as §3
[16] = tested on: PC-3; assay: Antitumor activity against androgen non-responsive human PC3 cells by MTT assay at 72 hrs; assay type: functional, cell-based; conditions: PC-3, 72 h
In short: (§4)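 LNCaP or PC-3 cells were seeded at 6000/well in 10% FBS RPMI 1640 for 24 h. They were then treated at various concentrations in 5% FBS RPMI 1640 for 48 or 72 h, with DMSO-matched controls. MTT (0.5 mg/ml) was added for 2 h at 37°C and the dye solubilized in DMSO. A570 was read in six replicates, and IC50 was taken from dose-response.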

[17] = tested on: PC-3; assay: Antitumor activity against androgen non-responsive human PC3 cells by MTT assay at 48 hrs; assay type: functional, cell-based; conditions: PC-3, 48 h; in short: as §4
[18] = tested on: LNCaP; assay: Cell cycle arrest in human LNCaP cells assessed as accumulation at G1 phase at 1 uM after 72 hrs; assay type: functional; in short: as §3
[19] = tested on: LNCaP; assay: Antitumor activity against androgen responsive human LNCaP cells by MTT assay at 72 hrs; assay type: functional, cell-based; in short: as §4
[20] = tested on: LNCaP; assay: Cell cycle arrest in human LNCaP cells assessed as accumulation at G2/M phase at 1 uM after 72 hrs; assay type: functional; in short: as §3
[21] = tested on: LNCaP; assay: Antitumor activity against androgen responsive human LNCaP cells by MTT assay at 48 hrs; assay type: functional, cell-based; in short: as §4
[22] = tested on: LNCaP; assay: Cell cycle arrest in human LNCaP cells assessed as accumulation at subG1 phase at 10 uM after 72 hrs; assay type: functional; in short: as §3
[23] = tested on: LNCaP; assay: Cell cycle arrest in human LNCaP cells assessed as accumulation at G1 phase at 7.5 uM after 72 hrs; assay type: functional; in short: as §3
[24] = tested on: LNCaP; assay: Cell cycle arrest in human LNCaP cells assessed as accumulation at subG1 phase at 2.5 uM after 72 hrs; assay type: functional; in short: as §3
[25] = tested on: LNCaP; assay: Cell cycle arrest in human LNCaP cells assessed as accumulation at S phase at 10 uM after 72 hrs; assay type: functional; in short: as §3
[26] = tested on: LNCaP; assay: Cell cycle arrest in human LNCaP cells assessed as accumulation at subG1 phase at 1 uM after 72 hrs; assay type: functional; in short: as §3
[27] = tested on: LNCaP; assay: Cell cycle arrest in human LNCaP cells assessed as accumulation at S phase at 5 uM after 72 hrs; assay type: functional; in short: as §3
[28] = tested on: LNCaP; assay: Cell cycle arrest in human LNCaP cells assessed as accumulation at G2/M phase at 2.5 uM after 72 hrs; assay type: functional; in short: as §3
[29] = tested on: LNCaP; assay: Cell cycle arrest in human LNCaP cells assessed as accumulation at S phase at 1 uM after 72 hrs; assay type: functional; in short: as §3
[30] = tested on: LNCaP; assay: Cell cycle arrest in human LNCaP cells assessed as accumulation at G1 phase at 5 uM after 72 hrs; assay type: functional; in short: as §3
[31] = tested on: LNCaP; assay: Cell cycle arrest in human LNCaP cells assessed as accumulation at G2/M phase at 5 uM after 72 hrs; assay type: functional; in short: as §3
[32] = tested on: LNCaP; assay: Cell cycle arrest in human LNCaP cells assessed as accumulation at subG1 phase at 7.5 uM after 72 hrs; assay type: functional; in short: as §3
[33] = tested on: LNCaP; assay: Suppression of androgen receptor protein expression in human LNCaP cells at 30 uM by Western blotting; assay type: functional, cell-based; in short: as §1

CC1(COc2ccc(CC3SC(=O)NC3=O)cc2)CCCCC1 (configuration not stated)
Activity [1]: Active | Activity [2]: Active

CC1(CN2C(=O)S/C(=C\c3cc(Br)c(O)c(Br)c3)C2=O)CCCCC1
Activity [3]: Dose-dependent effect | Activity [4]: Active | IC50 [5]: 4 µM | Activity [6]: Dose-dependent effect | Activity [7]: Dose-dependent effect

CC1(CN2C(=O)S/C(=C\c3ccc(O)cc3)C2=O)CCCCC1
Activity [5]: Dose-dependent effect

CCOc1cc(/C=C2\SC(=O)NC2=O)ccc1OCC1(C)CCCCC1
Activity [5]: Dose-dependent effect

CC1(CN2C(=O)S/C(=C\c3ccc(O)c(C(F)(F)F)c3)C2=O)CCCCC1
Activity [8]: 15% | Activity [9]: 2% | Activity [10]: 0% | Activity [3]: Dose-dependent effect | Activity [11]: Active | Activity [12]: 65% | Activity [13]: 19% | Activity [14]: 10% | Activity [15]: 51% | IC50 [16]: 12 µM | IC50 [17]: 15 µM | Activity [18]: 66% | Activity [4]: Active | IC50 [19]: 3 µM | Activity [20]: 14% | IC50 [21]: 8 µM | IC50 [5]: 2 µM | Activity [22]: 28% | Activity [23]: 63% | Activity [24]: 2% | Activity [25]: 21% | Activity [26]: 1% | Activity [27]: 18% | Activity [28]: 14% | Activity [29]: 19% | Activity [6]: Dose-dependent effect | Activity [30]: 69% | Activity [31]: 3% | Activity [7]: Dose-dependent effect | Activity [32]: 20%

CC1(COc2cccc(/C=C3\SC(=O)NC3=O)c2)CCCCC1
Activity [5]: Dose-dependent effect

CC1(CN2C(=O)SC(Cc3ccc(O)c(C(F)(F)F)c3)C2=O)CCCCC1 (configuration not stated)
Activity [5]: Dose-dependent effect

CC1(COc2ccc(/C=C3\SC(O)=NC3=O)cc2)CCCCC1
Activity [33]: Active
